The chains are these.
B2: mMC3R with C-terminal NanoLuc or HaloTag (NanoBRET constructs) (receptor, mouse, UniProt P33033 1-323, looked up)
chain: MNSSCCLSSVSPMLPNLSEHPAAPPASNRSGSGFCEQVFIKPEVFLALGIVSLMENILVILAVVRNGNLHSPMYFFLCSLAAADMLVSLSNSLETIMIAVINSDSLTLEDQFIQHMDNIFDSMICISLVASICNLLAIAIDRYVTIFYALRYHSIMTVRKALTLIGVIWVCCGICGVMFIIYSESKMVIVCLITMFFAMVLLMGTLYIHMFLFARLHVQRIAVLPPAGVVAPQQHSCMKGAVTITILLGVFIFCWAPFFLHLVLIITCPTNPYCICYTAHFNTYLVLIMCNSVIDPLIYAFRSLELRNTFKEILCGCNSMNLG

The nature of data set [1]: In vitro mouse serum stability assay. Particulars: for half-life / remaining at 0.5 h: serum. It counts as in vitro ADME.
Data set [2] has as its target mouse melanocortin 3 receptor, mMC3R-Flag, stably expressed on HEK293 cells (mouse) (UniProt P33033).
Data set [3] addresses mouse melanocortin 4 receptor, wildtype mMC4R, stably expressed on HEK293 cells (mouse) (UniProt P56450).
Data set [4] relates to male mice. Put plainly: ICV fasting-refeeding paradigm, energy homeostasis in TSE metabolic cages. It counts as in vivo, mouse. Particulars: 5 nmol ICV. A digest of the protocol: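 Cannula-validated male mice were acclimated for one week in sealed TSE metabolic home cages (12 h light/dark, 23–25 °C) and tested in a cross-over design. Food was removed at lights out for a 22 h fast. At t=0, 2 h before lights out, mice received 5 nmol test compound or saline ICV and food was returned. Mice were watched visually for ≥2 h after dosing.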

The target of data set [5] is B2. Put plainly: FRET or BRET. A general note: Bioluminescence resonance energy transfer reports proximity on the nanometre scale.
Data set [6] deals with the molecule itself. Put plainly: FRET or BRET.

Non-standard residues stand in square brackets, D forms with d. Residues, ends and D or L forms follow the SMILES beside them.

The values below come from publication PMC5679024 (ACS chemical neuroscience, 2017).

By half-life is commonly meant the time in which the quantity being followed falls by half. A low value points to fast loss. For orientation: fraction remaining means what is left of the initial amount, in per cent. As for `CC(=O)N[C@@H](Cc1cnc[nH]1)C(=O)N[C@H](Cc1ccccc1)C(=O)N[C@@H](CCCNC(=N)N)C(=O)N[C@@H](Cc1c[nH]c2ccccc12)C(=O)N1CCC[C@H]1C(=O)NCC(=O)N1CCC[C@H]1C(=O)NCC(=O)N1CCC[C@H]1C(=O)NCC(=O)N1CCC[C@H]1C(=O)NCC(=O)N1CCC[C@H]1C(=O)NCC(=O)N1CCC[C@H]1C(=O)NCC(=O)N[C@@H](Cc1cnc[nH]1)C(=O)N[C@H](Cc1ccccc1)C(=O)N[C@@H](CCCNC(=N)N)C(=O)N[C@@H](Cc1c[nH]c2ccccc12)C(N)=O` [CJL-1-31, Ac-His-DPhe-Arg-Trp-(Pro-Gly)6-His-DPhe-Arg-Trp-NH2] (Ac-H[dF]RWPGPGPGPGPGPGH[dF]RW-NH2), in data set [1], the half-life was 6 min and the share remaining at 0.5 h is at most 2%.

As to α-MSH (peptide), the Agonist cAMP Based Alpha Screen Results EC50 (nM), stable mMC3R cells in data set [2] stood at 0.21 nM. For the same molecule, the Agonist cAMP Based Alpha Screen Results EC50 (nM), stable mMC4R cells in data set [3] came out at 3.1 nM.

In data set [1] (mouse serum), `CC(=O)N[C@@H](Cc1cnc[nH]1)C(=O)N[C@H](Cc1ccccc1)C(=O)N[C@@H](CCCN=C(N)N)C(=O)N[C@@H](Cc1c[nH]c2ccccc12)C(N)=O` [CJL-1-14, Ac-His-DPhe-Arg-Trp-NH2] returned a fraction remaining at 72 h, 10 µM of 12%. Also, the half-life in data set [1] was 1010 min. In addition, in data set [4] (at least 2 hours post treatment), the “adverse reactions, visual monitoring” value is listed as “no adverse reactions”. The ambulatory activity entry in data set [4] (fasting-refeeding) is recorded as “No significant effects”.

On to `CC(=O)N[C@@H](Cc1cnc[nH]1)C(=O)N[C@H](Cc1ccccc1)C(=O)N[C@@H](CCCNC(=N)N)C(=O)N[C@@H](Cc1c[nH]c2ccccc12)C(=O)N1CCC[C@H]1C(=O)NCC(=O)N1CCC[C@H]1C(=O)NCC(=O)N1CCC[C@H]1C(=O)NCC(=O)N1CCC[C@H]1C(=O)NCC(=O)N1CCC[C@H]1C(=O)NCC(=O)N1CCC[C@H]1C(=O)NCC(N)=O` [CJL-5-35-1, Ac-His-DPhe-Arg-Trp-(Pro-Gly)6-NH2] (Ac-H[dF]RWPGPGPGPGPGPG-NH2), for which, in data set [1], the half-life is 6 min and the share remaining at 0.5 h is at most 2%.

As for `N=C(N)NCCC[C@H](NC(=O)[C@@H](Cc1ccccc1)NC(=O)[C@H](Cc1cnc[nH]1)NC(=O)CNC(=O)[C@@H]1CCCN1C(=O)CNC(=O)[C@@H]1CCCN1C(=O)CNC(=O)[C@@H]1CCCN1C(=O)CNC(=O)[C@@H]1CCCN1C(=O)CNC(=O)[C@@H]1CCCN1C(=O)CNC(=O)[C@@H]1CCCN1)C(=O)N[C@@H](Cc1c[nH]c2ccccc12)C(N)=O` [CJL-1-41, (Pro-Gly)6-His-DPhe-Arg-Trp-NH2] (H-PGPGPGPGPGPGH[dF]RW-NH2), in data set [1], the half-life is 6 min and the amount remaining at 0.5 h is at most 2%.

B1: mMC4R with C-terminal NanoLuc or HaloTag (NanoBRET constructs) (receptor, mouse, UniProt P56450 1-332, looked up)
chain: MNSTHHHGMYTSLHLWNRSSYGLHGNASESLGKGHPDGGCYEQLFVSPEVFVTLGVISLLENILVIVAIAKNKNLHSPMYFFICSLAVADMLVSVSNGSETIVITLLNSTDTDAQSFTVNIDNVIDSVICSSLLASICSLLSIAVDRYFTIFYALQYHNIMTVRRVGIIISCIWAACTVSGVLFIIYSDSSAVIICLISMFFTMLVLMASLYVHMFLMARLHIKRIAVLPGTGTIRQGTNMKGAITLTILIGVFVVCWAPFFLHLLFYISCPQNPYCVCFMSHFNLYLILIMCNAVIDPLIYALRSQELRKTFKEIICFYPLGGICELSSRY
As for B1, the BRET ratio in data set [5] is 150 mBU; in data set [6], 100 mBU.

With B2, the BRET ratio in data set [6] came out at 90 mBU.
